# Shown are actives, neighbours in structure and some others; about 2.3% of the full set was active somewhere.
# sdo1 growth: sdo1-depleted yeast growth rescue. 140,000 compounds, 0.21% hits. z-score at 10 µM. AID 817. S. cerevisiae sdo1-depleted JHY4D growth rescue, OD600 30 h; stronger effect = higher value; pdr5 snq2 efflux-pump mutant strain;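 active = z-score above 3 at both the 24 hr and the 30 hr optical density reads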;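 also: z-score against mean and SD of all compound wells on the same plate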
# Insulin prom up: MIN6 insulin promoter up-regulation. MIN6 insulin promoter-GFP reporter, high-content imaging; stronger effect = higher value. z-score at 5 µM. 190,000 compounds, 0.3% hits. AID 1625;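 active = z-score above 3 at 5 µM with at least 500 cells counted in the well; inconclusive = wells under 500 cells, flagged as cytotoxic or low count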
# ROMK mod: modulators of human ROMK potassium channel. 130,000 compounds, 2% hits. P48048. AID 1918. B-score at 10 µM. Tet-inducible ROMK, thallium flux fluorescence; actives lie on both sides;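 active = signal ratio slope over the read window, or its plate-corrected B-score, at least 3 SD from the plate mean, either direction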;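 also: B-score of the F/F0 ratio slope over 7 to 12 s after thallium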
# ABCB1 block: inhibitors of human ABCB1 transporter, ABCG2 counter-screen | CCRF-Adr cells, JC-1 efflux, flow cytometry | inhibition, % at 6.6 µM | 190,000 compounds, 0.067% hits; in the data active = inhibition above about 40%;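 also: 0% = vehicle and 100% = reference inhibitor; higher value means more JC-1 retained so stronger ABCB1 efflux block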
# Autophagy HCS: modulators of autophagy. 190,000 compounds, 0.98% hits. calls only at 10 µM (by protocol). AID 463193. MEF GFP-LC3 puncta imaging; test concentration mostly 10 µM;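 active = percentage of spot-positive cells more than 3 SD above its plate mean, without a fluorescence outlier flag or 80% toxicity; inconclusive = no clear call, values can overlap the other calls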;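 also: spot-positive cell cutoff set from DMSO-treated cells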
# ABCG2 block: inhibitors of human ABCG2 transporter, ABCB1 counter-screen; inhibition, % at 6.6 µM; AID 1325; 190,000 compounds, 0.1% hits; Q9UNQ0; IgMXP3 cells, JC-1 efflux, flow cytometry;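 active = inhibition above 80%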;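 also: 0% = DMSO and 100% = nicardipine control wells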
# Target sequence (Q9UNQ0 whole entry, looked up): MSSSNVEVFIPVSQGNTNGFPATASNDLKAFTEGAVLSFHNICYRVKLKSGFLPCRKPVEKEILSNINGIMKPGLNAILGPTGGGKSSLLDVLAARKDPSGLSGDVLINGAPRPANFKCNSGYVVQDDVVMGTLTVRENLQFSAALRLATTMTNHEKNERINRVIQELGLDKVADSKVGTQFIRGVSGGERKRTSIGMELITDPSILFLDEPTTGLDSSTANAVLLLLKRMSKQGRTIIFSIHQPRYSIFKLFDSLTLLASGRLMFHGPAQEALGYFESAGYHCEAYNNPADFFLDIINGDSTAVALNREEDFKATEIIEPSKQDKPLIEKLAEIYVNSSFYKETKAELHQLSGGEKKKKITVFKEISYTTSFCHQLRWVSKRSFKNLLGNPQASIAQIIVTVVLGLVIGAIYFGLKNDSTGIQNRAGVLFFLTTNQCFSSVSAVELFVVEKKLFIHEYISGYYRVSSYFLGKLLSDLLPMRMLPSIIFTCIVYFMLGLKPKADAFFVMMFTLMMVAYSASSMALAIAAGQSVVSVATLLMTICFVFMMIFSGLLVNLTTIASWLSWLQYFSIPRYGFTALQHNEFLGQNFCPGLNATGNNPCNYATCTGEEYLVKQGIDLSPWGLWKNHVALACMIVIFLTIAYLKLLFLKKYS
#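 Test system: IgMXP3 (ABCG2) plus far-red-tagged CCRF-Adr (ABCB1) cells / Amount: 3 million cells/mL in well / Reagent: JC-1 transporter substrate / Timing: 10 min compound exposure, 25 °C / Signal: flow cytometry, 530 nm JC-1 signal / Read-out: percent efflux inhibition, scaled nicardipine 100% to DMSO 0% / Benchmarks: nicardipine as high control, DMSO as low control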
# ROMK hit retest: retested hit modulating human ROMK potassium channel | AID 1917 | normalized thallium flux (F/F0 slope) at 10 µM | 3,000 compounds, 54% hits | ROMK thallium flux, fluorescence ratio; stronger effect = lower value | shares compounds with ROMK mod;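 active = Flux at 10 µM at least 3 SD below or above vehicle control mean in one or both replicates; inconclusive = no clear call, values can overlap the other calls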
# * hit, by the source's call; i = inactive; ? = inconclusive; / = no result given; + = active, no number.
SMILES,sdo1 growth,Insulin prom up,ROMK mod,ABCB1 block,Autophagy HCS,ABCG2 block,ROMK hit retest
CCOC(=O)C1(CCOC)CCN(Cc2cnc(-c3cccc(C)c3)nc2)CC1,/,0.35,0.0171,3.5,i,3.6,/
CCSc1nnc(NC(=O)NCC(F)(F)F)s1,-0.9,0.46,2.6*,0.1,i,0.2,0.0776
COc1cccc(N2CCN(C(=O)CSc3ccc(F)cc3)CC2)c1,/,/,-0.501,-0.2,i,7.5,/
N#CC1=C(N)NC(SCc2ccccc2)=C(C#N)C12CCCC2,-1.74,-0.31,-1.13,-0.4,i,0.3,/
Cc1sc2cc3c(c(C(=O)c4ccccc4)[n+]2c1C)-c1cccc2cccc-3c12,-2.16,?,-3.08*,-1.4,i,-6.4,0.0546*
COc1ccccc1N1CCN(CCNC(=O)Nc2cccc(C)c2C)CC1,-1.04,0.61,-2.78*,1.0,i,3.3,0.0593*
COc1ccc(NS(=O)(=O)c2ccc(C(=O)N3CCN(Cc4ccccc4)CC3)cc2)cc1,/,-0.88,0.734,0.2,i,0.1,/
CC(C)(C)NC(=O)C(c1ccncc1)N(C(=O)c1csnn1)c1cccc2ccccc12 (stereo not drawn),/,-0.68,-0.498,1.0,i,2.6,/
Cn1cccc1/C=C1\SC(=S)N(NC(=O)c2ccc(F)cc2)C1=O,/,-0.09,-0.625,/,/,/,/
Fc1ccc(-c2nn(-c3ccccc3)cc2CNCc2ccccc2)cc1,/,-0.55,-2.57*,4.6,i,14.0,0.0467*
O=C(CN1C(=O)c2ccccc2C1=O)Nc1ccc(S(=O)(=O)N2CCOCC2)cc1,/,1.42,1.2,1.4,i,1.8,/
Cc1nc(SC(C(=O)c2ccccc2)c2ccccc2)nc2ccccc12 (stereo not drawn),-0.62,0.5,0.0195,-0.8,i,-4.0,/
CC(=O)NCCNC(=O)[C@H](Cc1ccccc1)NC(=O)c1cccs1,1.04,/,2.36*,0.8,i,2.2,0.0777
CC1CCCN(C(=O)COC(=O)c2n[nH]c3ccccc23)C1 (stereo not drawn),0.2,0.19,-0.566,0.4,i,7.0,/
COc1ccc(C2=NOC(C(=O)NCc3cccs3)C2)cc1 (stereo not drawn),2.76,-1.1,3.82*,0.6,+,2.0,0.0836
CN(C)CCCN(C(=O)c1ccco1)c1nc2ccc(Cl)cc2s1,/,-0.53,-4.09*,0.5,i,12.6,?
N#C/C(=C\c1ccc(O)c(Br)c1)C(=O)NCc1ccccc1,/,1.93,3.62*,-0.4,i,2.4,0.0661*
COc1ccc(Nc2ncnc3scc(-c4ccc(OC)cc4)c23)cc1,-0.71,0.03,-0.708,2.7,i,32.6,0.0661*
c1ccc(CCNc2nc(-c3ccccn3)nc3ccccc23)cc1,/,-5.71,/,/,/,/,?
O=C(CCCSc1ccccc1)Nc1nc(-c2ccco2)c(-c2ccco2)s1,-0.21,-0.16,-0.735,-1.1,i,-8.2,/
CC(/C=N/NC(=O)c1cc(-c2ccncc2)nc2ccccc12)=C\c1ccco1,-0.8,/,3.67*,4.2,+,19.4,0.09
O=C(CCC1CCCCC1)NNC(=O)NC12CC3CC(CC(C3)C1)C2,-0.93,2.69,-3.09*,0.5,i,5.1,0.0706
Cc1nc2c(=O)n(C)c(=O)n(C)c2nc1Cl,0.37,-0.6,/,0.8,i,12.3,/
COC(=O)[C@H](CCSC)NC(=O)Nc1cc(C)ccc1C,2.25,/,/,0.7,i,3.8,/
O=C(NCc1ccco1)c1cc2nc(-c3ccc4c(c3)OCO4)cc(C(F)(F)F)n2n1,-0.02,-2.37,/,0.9,i,7.2,/
SMILES,sdo1 growth,Insulin prom up,ROMK mod,ABCB1 block,Autophagy HCS,ABCG2 block,ROMK hit retest
Cc1cc2ccccc2n1CCNC(=O)c1cccs1,0.53,0.54,/,-1.1,i,0.2,0.0685*
COc1cccc(NC(=O)c2ccc(NC(=O)C3CC(=O)OC34CCCCC4)cc2)c1 (stereo not drawn),/,0.31,-1.64,-1.1,i,3.1,/
O=c1cc(-c2ccco2)oc2c1ccc1ccccc12,0.22,0.49,-0.217,1.8,i,6.5,/
CCOC(=O)CC1C(=O)NCCN1C(=O)c1cc2c(=O)n3cccc(C)c3nc2s1 (stereo not drawn),0.06,0.36,/,-0.9,i,-0.1,/
O=C(COC(=O)[C@@H]1CC(O)CN1S(=O)(=O)c1ccc2c(c1)OCCO2)Nc1ccccc1F (stereo partly drawn),/,-0.97,-0.582,0.1,i,0.5,/
O=C(COC(=O)Cc1ccc(Cl)cc1)Nc1cc(S(=O)(=O)N2CCOCC2)ccc1N1CCCC1,0.31,-0.05,-4.32*,1.3,i,-1.1,0.0608*
CCCCOC(=O)c1ccc(NC(=O)COC(=O)CSc2nc(C)cc(C)n2)cc1,-0.65,0.54,-3.12*,1.6,i,23.2,0.0794

# High-throughput results deposited in PubChem BioAssay by several laboratories.
